Compounds with a hit are over-represented: about 3.4% of the library has one in this group of screens.
VIM-2 inhibitor: VIM-2 metallo-beta-lactamase inhibitors, primary screen, biochemical, epi-absorbance readout, Pseudomonas aeruginosa enzyme. purified VIM-2, nitrocefin hydrolysis, epi-absorbance fluorescence. inhibition, % at 5.6 µM. 290,000 compounds, 0.89% hits;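 active = inhibition above the mean of all tested compounds plus 3 SD, cutoff set per screening run, cut at about 7.5% in these data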;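 also: red hydrolysis product quenches plate fluorescence so inhibitors raise well fluorescence; 0% = enzyme with DMSO and 100% = DMSO without enzyme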
MEKK3 PB1 HTS: modulators of MEKK3-MEK5 PB1 binding, primary screen, biochemical, wildtype MEKK3, multiplex bead flow cytometry, Alexa488-MEK5; binding response (% of control), % at 10 µM; 290,000 compounds, 1.4% hits; bead-based flow cytometry, Alexa488-MEK5 binding to MEKK3; actives lie on both sides; 0 = blocked by unlabeled MEK5, 100 = vehicle;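 active = binding response more than 3 SD above or below the average of its plate-row segment, actives on both sides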;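 also: Alexa488 bead fluorescence after subtracting the streptavidin-only scavenger bead signal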
Target sequence (Q99759 whole entry, looked up): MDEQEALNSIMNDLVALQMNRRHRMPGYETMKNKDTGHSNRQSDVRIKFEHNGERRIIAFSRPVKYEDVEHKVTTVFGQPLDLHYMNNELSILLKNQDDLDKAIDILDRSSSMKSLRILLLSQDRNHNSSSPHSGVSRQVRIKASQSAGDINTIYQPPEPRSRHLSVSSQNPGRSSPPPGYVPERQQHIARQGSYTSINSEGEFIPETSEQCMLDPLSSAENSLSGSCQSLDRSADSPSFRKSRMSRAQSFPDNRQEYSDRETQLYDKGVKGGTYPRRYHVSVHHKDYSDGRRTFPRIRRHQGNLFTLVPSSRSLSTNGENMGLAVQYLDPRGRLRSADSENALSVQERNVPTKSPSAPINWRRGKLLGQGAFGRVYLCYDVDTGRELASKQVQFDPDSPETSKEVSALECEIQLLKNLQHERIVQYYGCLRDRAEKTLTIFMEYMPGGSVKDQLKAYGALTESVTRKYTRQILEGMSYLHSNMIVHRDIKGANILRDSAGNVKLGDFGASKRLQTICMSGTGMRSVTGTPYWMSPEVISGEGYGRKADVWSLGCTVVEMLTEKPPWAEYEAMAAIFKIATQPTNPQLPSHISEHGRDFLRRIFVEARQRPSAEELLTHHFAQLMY
MEKK2wt PB1 HTS: modulators of MEK5 binding to wildtype MEKK2, primary screen, biochemical, multiplex bead flow cytometry, Alexa488-MEK5; AID 1531, 2009; Alexa488-MEK5 binding to MEKK2 WT; actives lie on both sides; 290,000 compounds, 1.1% hits; Mitogen-activated protein kinase kinase kinase 2 (Homo sapiens), Q9Y2U5; binding response (% of control), % at 10 µM; in the data active = binding response below about 67% or above about 130%
MEKK2 mut-MEK5: MEK5 binding signal on mutant MEKK2 PB1, primary screen, biochemical, multiplex bead flow cytometry, Alexa488-MEK5; percent response, % at 10 µM; 290,000 compounds, 0.35% hits; AID 1530, 2009; Alexa488-MEK5 binding to MEKK2 mutant; in the data active = percent response above about 24%, passing the limit was not always enough
IMP-1 inh: IMP-1 metallo-beta-lactamase inhibitors, primary screen, biochemical, epi-absorbance readout, Pseudomonas aeruginosa enzyme; metallo-beta-lactamase IMP-1 (Pseudomonas aeruginosa); purified IMP-1, nitrocefin hydrolysis, epi-absorbance fluorescence; 290,000 compounds, 0.45% hits; inhibition, % at 5.6 µM;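 active = inhibition above the mean plus 3 SD of all compounds in the same screening run, cut at about 4.5% in these data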;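 also: 0% = IMP-1 with DMSO and 100% = DMSO wells lacking enzyme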
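system = purified recombinant IMP-1 beta-lactamase | amount = 0.2 nM IMP-1, as dispensed | medium = HEPES buffer pH 7.1 with ZnSO4 and Brij 35 | times = 25 °C, 15 min preincubation, 25 min reaction | detection = plate fluorescence quenching by hydrolysis product, ex 480/em 530 nm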
MEKK2wt confirm: modulators of MEK5 binding to wildtype MEKK2, confirmation, biochemical, single concentration, multiplex bead flow cytometry. shares compounds with MEKK3 PB1 HTS. binding response (% of control), % at 10 µM. Alexa488-MEK5 binding to MEKK2 WT; actives lie on both sides. 5,900 compounds, 2.4% hits; in the data active = binding response below about 16% or above about 210%; inactive = in between
MEKK2mut confirm: mutant MEKK2 PB1-MEK5 binding signal retest – biochemical, single concentration, multiplex bead flow cytometry, confirmation | shares compounds with MEKK3 PB1 HTS | Alexa488-MEK5 binding to MEKK2 mutant | percent response, % at 10 µM | 5,900 compounds, 2% hits; in the data active = percent response mostly above about 71%, no sharp cut-off; inactive = mostly below about 38%;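 also: higher means compound restores mutant binding toward wildtype level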
MEKK3-MEK5 inh: MEKK3 wild-type PB1 binding to MEK5, inhibitors, confirmation, biochemical, bead multiplex flow cytometry, single concentration, wildtype; shares compounds with MEKK3 PB1 HTS; Alexa488-MEK5 binding to MEKK3; active compounds read low; binding response (% of control), % at 10 µM; 5,900 compounds, 1.8% hits;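 active = binding response below 72% of control, or above a set upper limit, though filed actives all read lower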;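 also: 100% = DMSO only wells and 0% = binding blocked by excess unlabeled MEK5; lower values mean stronger disruption of MEK5 binding to MEKK3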
* marks the source's active call; other numbers are inactive results; [ ] = remark or other dose.

Cc1cc(Nc2cc(F)ccc2C)n2nc(C)nc2n1 was read as VIM-2 inhibitor 5, MEKK3 PB1 HTS 101, MEKK2wt PB1 HTS 97, MEKK2 mut-MEK5 -4 and IMP-1 inh 0.
COc1ccc(C(=O)COC(=O)C(C(C)C)N2C(=O)C3C4C=CC(C4)C3C2=O)cc1 (configuration not stated) was read as VIM-2 inhibitor -2, MEKK3 PB1 HTS 100, MEKK2wt PB1 HTS 106, MEKK2 mut-MEK5 6 and IMP-1 inh -3.
`CCn1nccc1C(=O)Nc1cc(Cl)ccc1Cl` gave VIM-2 inhibitor 1, MEKK3 PB1 HTS 100, MEKK2wt PB1 HTS 103, MEKK2 mut-MEK5 4 and IMP-1 inh 0.
Screening COc1cc(Cl)cc2c1Sc1ccccc1/C2=C/CCN(C)C returned VIM-2 inhibitor -2, MEKK3 PB1 HTS 81, MEKK2wt PB1 HTS 167*, MEKK2 mut-MEK5 19, IMP-1 inh -2, MEKK2wt confirm 154, MEKK2mut confirm 46 and MEKK3-MEK5 inh 108.
`COc1ccc(/C=N/OCC(=O)NCC(C)C)c(OC)c1` gave VIM-2 inhibitor -1, MEKK3 PB1 HTS 104, MEKK2wt PB1 HTS 102, MEKK2 mut-MEK5 1 and IMP-1 inh -3.
Screening N#Cc1ccc(NC(=O)Nc2ccc(Oc3ccc(NC(=O)Nc4ccc(C#N)cc4)cc3)cc2)cc1 returned VIM-2 inhibitor -4, MEKK3 PB1 HTS 106, MEKK2wt PB1 HTS 150*, MEKK2 mut-MEK5 42, IMP-1 inh -4, MEKK2wt confirm 141, MEKK2mut confirm 16 and MEKK3-MEK5 inh 101.
Screening N#C/C(=C\c1ccc(Sc2ccc(Cl)cc2)o1)c1nc2ccccc2[nH]1 returned VIM-2 inhibitor -2, MEKK3 PB1 HTS 102, MEKK2wt PB1 HTS 150*, MEKK2 mut-MEK5 14, IMP-1 inh -3, MEKK2wt confirm 131, MEKK2mut confirm 14 and MEKK3-MEK5 inh 102.
`CN(Cc1ccc(C#CCCO)cc1)CC1CCCN(CCc2ccc(Cl)cc2)C1` (configuration not stated) gave VIM-2 inhibitor -2, MEKK3 PB1 HTS 110, MEKK2wt PB1 HTS 154*, MEKK2 mut-MEK5 21, IMP-1 inh -2, MEKK2wt confirm 121, MEKK2mut confirm 20 and MEKK3-MEK5 inh 100.
CCOc1ncccc1C(=O)N1CCN(c2ccc(C(F)(F)F)cn2)CC1 was read as VIM-2 inhibitor 0, MEKK3 PB1 HTS 101, MEKK2wt PB1 HTS 102, MEKK2 mut-MEK5 -1 and IMP-1 inh -2.
For O=C(CN1C(=O)NC2(CCCC2)C1=O)Nc1ccccc1C(F)(F)F the results were VIM-2 inhibitor -3, MEKK3 PB1 HTS 104, MEKK2wt PB1 HTS 102, MEKK2 mut-MEK5 3 and IMP-1 inh -4.
For Cc1ccc(C)c(N2CCN(c3ccc([N+](=O)[O-])cn3)CC2)c1 the results were VIM-2 inhibitor -1, MEKK3 PB1 HTS 105, MEKK2wt PB1 HTS 107, MEKK2 mut-MEK5 4 and IMP-1 inh -1.
For CCn1nc(NS(=O)(=O)c2cccc3nonc23)c2cc3ccc(C)cc3nc21 the results were VIM-2 inhibitor 0, MEKK3 PB1 HTS 100, MEKK2wt PB1 HTS 101, MEKK2 mut-MEK5 0 and IMP-1 inh -1.
COc1ccc(NC(=O)c2sc3nc(Cc4ccccc4)cc(C(F)(F)F)c3c2N)cc1OC was read as VIM-2 inhibitor -1, MEKK3 PB1 HTS 159*, MEKK2wt PB1 HTS 110, MEKK2 mut-MEK5 2, IMP-1 inh -3, MEKK2wt confirm 39, MEKK2mut confirm -25 and MEKK3-MEK5 inh 35*.
For CC1(C)C(=O)OC(c2cccn2-c2ccc([N+](=O)[O-])cc2)C(C)(C)C1=O (configuration not stated) the results were VIM-2 inhibitor -2, MEKK3 PB1 HTS 136*, MEKK2wt PB1 HTS 104, MEKK2 mut-MEK5 0, IMP-1 inh -4, MEKK2wt confirm 103, MEKK2mut confirm 2 and MEKK3-MEK5 inh 104.
For COc1cccc(-c2nc(CS(=O)(=O)CC(=O)N3CCc4ccccc4C3)c(C)o2)c1 the results were VIM-2 inhibitor -2, MEKK3 PB1 HTS 1.0*[inhibitor], MEKK2wt PB1 HTS -3.0*[inhibitor], MEKK2 mut-MEK5 -19, IMP-1 inh -4, MEKK2wt confirm 101, MEKK2mut confirm 1 and MEKK3-MEK5 inh 103.
COc1nc(N(C)C)nc(-n2nnc(C(C)=O)c2C)n1 was read as VIM-2 inhibitor 3, MEKK3 PB1 HTS 2.0*[inhibitor], MEKK2wt PB1 HTS 1.0*[inhibitor], MEKK2 mut-MEK5 -42, IMP-1 inh -2, MEKK2wt confirm 95, MEKK2mut confirm -8 and MEKK3-MEK5 inh 97.
`Cc1cc(/C=C2\C(=O)NN(c3ccccc3)C2=O)c(C)n1-c1ccccc1O` gave VIM-2 inhibitor 1, MEKK3 PB1 HTS 36*[inhibitor], MEKK2wt PB1 HTS 32*[inhibitor], MEKK2 mut-MEK5 -13, IMP-1 inh 0, MEKK2wt confirm 97, MEKK2mut confirm -3 and MEKK3-MEK5 inh 101.
CC(OC(=O)C(C)N1C(=O)C2C3C=CC(C4CC34)C2C1=O)C(=O)c1ccccc1 (configuration not stated) was read as VIM-2 inhibitor -1, MEKK3 PB1 HTS 145*, MEKK2wt PB1 HTS 111, MEKK2 mut-MEK5 1, IMP-1 inh 0, MEKK2wt confirm 101, MEKK2mut confirm 3 and MEKK3-MEK5 inh 99.
O=C(CCN1C(=O)c2ccccc2S1(=O)=O)Nc1ccc(F)cc1F was read as VIM-2 inhibitor -1, MEKK3 PB1 HTS 103, MEKK2wt PB1 HTS 105, MEKK2 mut-MEK5 9 and IMP-1 inh -6.
Cc1c(C(=O)N/N=C/c2ccc(O)c(Br)c2)sc(N)c1C#N was read as VIM-2 inhibitor -5, MEKK3 PB1 HTS 132*, MEKK2wt PB1 HTS 97, MEKK2 mut-MEK5 0, IMP-1 inh -4, MEKK2wt confirm 94, MEKK2mut confirm -6 and MEKK3-MEK5 inh 97.
`O=C(c1ccc(Cl)nc1)N1CCc2ccccc2C1` gave VIM-2 inhibitor 0, MEKK3 PB1 HTS 14*[inhibitor], MEKK2wt PB1 HTS 21*[inhibitor], MEKK2 mut-MEK5 -46, IMP-1 inh 0, MEKK2wt confirm 98, MEKK2mut confirm 0 and MEKK3-MEK5 inh 102.
